# In ChEMBL document CHEMBL1121744, “Synthesis and antihypertensive activity of a series of 8-substituted 1-oxa-3,8-diazaspiro[4.5]decan-2-ones” (J Med Chem, 1981):
# Where “and” joins values, the source holds several entries; their conditions need not be identical. Equal values may be shown once. Calls of active or inactive are those of the source. The calls are words filed in the database; no cut-off is given here.
# Columns and labels:
# [1] = Distribution coefficient between 1-Octanol and phosphate buffer at pH7.4; assay type: physicochemical; conditions: 1-octanol/phosphate buffer, pH 7.4
# Rattus norvegicus [2] = test: The antihypertensive activity as percentage fall in systolic blood pressure in spontaneously hypertensive rats after a period of 1 hr for a dose of 100 mg/kg po; assay type: functional, Artery
# Outline: (§1)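 Male Okamoto-Aoki SHR, trained, in groups of four matched for mean systolic pressure; one group per run received water vehicle. Oral dosing in water (0.1 mL per 10 g) on two consecutive mornings. After the day-2 dose, rats were restrained at 30.0 ± 1.0 °C. Systolic pressure was read by tail cuff (inflated to 300 mmHg, first pulse) at 1–4 h. % fall is versus the untreated control group, by 1-tail t test (p ≤ 0.05).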
# Rattus norvegicus [3] = test: The antihypertensive activity as percentage fall in systolic blood pressure in spontaneously hypertensive rats after a period of 2 hr for a dose of 100 mg/kg po; assay type: functional, Artery; outline: as §1
# Rattus norvegicus [4] = test: The antihypertensive activity as percentage fall in systolic blood pressure in spontaneously hypertensive rats after a period of 3 hr for a dose of 100 mg/kg po; assay type: functional, Artery; outline: as §1
# Rattus norvegicus [5] = test: The antihypertensive activity as percentage fall in systolic blood pressure in spontaneously hypertensive rats after a period of 4 hr for a dose of 100 mg/kg po; assay type: functional, Artery; outline: as §1
# Rattus norvegicus [6] = test: Antihypertensive activity as percentage fall in systolic blood pressure in spontaneously hypertensive rats after a period of 1 hr for a dose of 50 mg/kg; assay type: functional, Artery; outline: as §1
# Rattus norvegicus [7] = test: Percentage fall in systolic blood pressure in spontaneously hypertensive rats after 2 hr following 50 mg/kg p.o.; assay type: functional, Artery; conditions: route oral; outline: as §1
# Rattus norvegicus [8] = test: Percentage fall in systolic blood pressure in spontaneously hypertensive rats after 3 h following 50 mg/kg p.o.; assay type: functional, Artery; conditions: route oral; outline: as §1
# Rattus norvegicus [9] = test: Antihypertensive activity as percentage fall in systolic blood pressure in spontaneously hypertensive rats after a period of 4 hr for a dose of 50 mg/kg; assay type: functional, organism-based; design: dose 50 mg/kg; conditions: Artery; outline: as §1
# Rattus norvegicus [10] = test: Antihypertensive activity as percentage fall in systolic blood pressure in spontaneously hypertensive rats after a period of 3 hr for a dose of 25 mg/kg po.; NS=Not significant; assay type: functional, organism-based; design: dose 25 mg/kg; conditions: Artery; outline: as §1
# Rattus norvegicus [11] = test: Antihypertensive activity as percentage fall in systolic blood pressure in spontaneously hypertensive rats after a period of 4 hr for a dose of 25 mg/kg po.; NS=Not significant; assay type: functional, organism-based; design: dose 25 mg/kg; conditions: Artery; outline: as §1
# Rattus norvegicus [12] = test: Antihypertensive activity as percentage fall in systolic blood pressure in spontaneously hypertensive rats after a period of 4 hr for a dose of 50 mg/kg po; assay type: functional, Artery; outline: as §1
# Rattus norvegicus [13] = test: Antihypertensive activity as percentage fall in systolic blood pressure in spontaneously hypertensive rats after a period of 2 hr for a dose of 25 mg/kg po.; NS=Not significant; assay type: functional, organism-based; design: dose 25 mg/kg; conditions: Artery; outline: as §1
# Rattus norvegicus [14] = test: Antihypertensive activity as percentage fall in systolic blood pressure in spontaneously hypertensive rats after a period of 2 hr for a dose of 50 mg/kg; assay type: functional, organism-based; design: dose 50 mg/kg; conditions: Artery; outline: as §1
# Canis familiaris [15] = test: Percent inhibition of the pressor responses to 0.75 ug/kg iv norepinephrine in pentobarbital-anesthetized dogs for a dose of 0.1 mg/kg; assay type: functional; conditions: Canis lupus familiaris
# Outline: (§2)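 Pentobarbital-anesthetized dogs (35 mg/kg iv) with femoral arterial pressure recording. Epinephrine (1 μg/kg), norepinephrine (0.75 μg/kg) and phenylephrine (7.5 μg/kg) iv challenges were given about every 10 min before and after rising iv test doses, which were spaced 90 min apart. Value is % inhibition of the pressor response.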
# Canis familiaris [16] = test: Percent inhibition of the pressor responses to 0.75 ug/kg iv norepinephrine in pentobarbital-anesthetized dogs for a dose of 1 mg/kg; assay type: functional; conditions: Canis lupus familiaris; outline: as §2
# Canis familiaris [17] = test: Percent inhibition of the pressor responses to 1 ug/kg iv Epinephrine in pentobarbital-anesthetized dogs for a dose of 0.1 mg/kg; assay type: functional; conditions: Canis lupus familiaris; outline: as §2
# Canis familiaris [18] = test: Percent inhibition of the pressor responses to 1 ug/kg iv Epinephrine in pentobarbital-anesthetized dogs for a dose of 10 mg/kg; assay type: functional; conditions: Canis lupus familiaris; outline: as §2
# Canis familiaris [19] = test: Change in mean arterial pressure in anesthetized dogs for a dose of 0.1 mg/kg; assay type: functional, Canis lupus familiaris, Artery
# Outline: (§3)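 Dogs anesthetized with sodium pentobarbital (35 mg/kg iv), femoral artery cannulated for pressure, ECG-triggered heart rate, femoral vein for dosing. Rising iv doses were given 90 min apart, and each dose is the full dose, not cumulative. Value is the maximal mean arterial pressure change 10–15 min after each dose, two dogs per compound, ±3 mmHg. Saline served as control.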
# Canis familiaris [20] = test: Change in mean arterial pressure in anesthetized dogs for a dose of 1 mg/kg; assay type: functional, Canis lupus familiaris, Artery; outline: as §3
# Canis familiaris [21] = test: Change in mean arterial pressure in anesthetized dogs for a dose of 10 mg/kg; assay type: functional, Canis lupus familiaris, Artery; outline: as §3
# Canis familiaris [22] = test: Percent inhibition of the pressor responses to 1 ug/kg iv Epinephrine in pentobarbital-anesthetized dogs for a dose of 1 mg/kg; assay type: functional; conditions: Canis lupus familiaris; outline: as §2
# Canis familiaris [23] = test: Percent inhibition of the pressor responses to 7.5 ug/kg iv phenylephrine in pentobarbital-anesthetized dogs for a dose of 1 mg/kg; assay type: functional; conditions: Canis lupus familiaris; outline: as §2
# Canis familiaris [24] = test: Percent inhibition of the pressor responses to 7.5 ug/kg iv phenylephrine in pentobarbital-anesthetized dogs for a dose of 10 mg/kg; assay type: functional; conditions: Canis lupus familiaris; outline: as §2
# Canis familiaris [25] = test: Percent inhibition of the pressor responses to 7.5 ug/kg iv phenylephrine in pentobarbital-anesthetized dogs for a dose of 0.1 mg/kg; assay type: functional; conditions: Canis lupus familiaris; outline: as §2
smiles,measurement,setting,value
O=C1NCC2(CCN(CC(O)C3COc4ccccc4O3)CC2)O1 (configuration not stated),logD,[1],0.98
same,Decrease in blood pressure,Rattus norvegicus [2],24%
same,Decrease in blood pressure,Rattus norvegicus [3],14%
same,Decrease in blood pressure,Rattus norvegicus [4],11%
same,Decrease in blood pressure,Rattus norvegicus [5],16%
same,Decrease in blood pressure,Rattus norvegicus [6],28%
same,Decrease in blood pressure,Rattus norvegicus [7],12%
same,Decrease in blood pressure,Rattus norvegicus [8],21%
same,Decrease in blood pressure,Rattus norvegicus [9],Not significant
COc1ccccc1OCC(O)CN1CCC2(CC1)CN(C)C(=O)O2 (configuration not stated),logD,[1],0.96
same,Decrease in blood pressure,Rattus norvegicus [10],inactive
same,Decrease in blood pressure,Rattus norvegicus [11],inactive
same,Decrease in blood pressure,Rattus norvegicus [12],9%
same,Decrease in blood pressure,Rattus norvegicus [6],15%
same,Decrease in blood pressure,Rattus norvegicus [13],inactive
same,Decrease in blood pressure,Rattus norvegicus [14],Not significant
same,Decrease in blood pressure,Rattus norvegicus [8]; 50 mg/kg,19% and 7%
O=C(NC1CCN(CCc2c[nH]c3ccccc23)CC1)c1ccccc1 [INDORAMIN],logD,[1],2.13
same,inhibition in vivo at 0.1 mg/kg,Canis familiaris [15],21%
same,inhibition in vivo at 1 mg/kg,Canis familiaris [16],23%
same,inhibition in vivo at 0.1 mg/kg,Canis familiaris [17],74%
same,inhibition in vivo at 10 mg/kg,Canis familiaris [18],> 100%
same,MAP,Canis familiaris [19],-5 mmHg
same,MAP,Canis familiaris [20],-28 mmHg
same,MAP,Canis familiaris [21],-38 mmHg
same,inhibition in vivo at 1 mg/kg,Canis familiaris [22],92%
same,inhibition in vivo at 1 mg/kg,Canis familiaris [23],83%
same,inhibition in vivo at 10 mg/kg,Canis familiaris [24],93%
same,Decrease in blood pressure,Rattus norvegicus [6],33%
same,Decrease in blood pressure,Rattus norvegicus [7]; 50 mg/kg,20% and 11%
same,Decrease in blood pressure,Rattus norvegicus [8],13%
same,inhibition in vivo at 0.1 mg/kg,Canis familiaris [25],65%
